≈ marks a conversion by molar mass, not a printed value. Where two headings read alike, the source gives them in different places.
Experiments:
pol β = pol β (Homo sapiens, UniProt P06746); test: Presteady-state burst kinetics; assay type: biochemical; details: modeling with a noncompetitive inhibition scheme (Figure S10)
[1] = biological target: T1, human DNA polymerase λ (pol λ) (Homo sapiens, UniProt Q9UGP5); test: Steady-state primer extension assay, pol λ; assay type: biochemical
T1 sequence (Q9UGP5 1-575): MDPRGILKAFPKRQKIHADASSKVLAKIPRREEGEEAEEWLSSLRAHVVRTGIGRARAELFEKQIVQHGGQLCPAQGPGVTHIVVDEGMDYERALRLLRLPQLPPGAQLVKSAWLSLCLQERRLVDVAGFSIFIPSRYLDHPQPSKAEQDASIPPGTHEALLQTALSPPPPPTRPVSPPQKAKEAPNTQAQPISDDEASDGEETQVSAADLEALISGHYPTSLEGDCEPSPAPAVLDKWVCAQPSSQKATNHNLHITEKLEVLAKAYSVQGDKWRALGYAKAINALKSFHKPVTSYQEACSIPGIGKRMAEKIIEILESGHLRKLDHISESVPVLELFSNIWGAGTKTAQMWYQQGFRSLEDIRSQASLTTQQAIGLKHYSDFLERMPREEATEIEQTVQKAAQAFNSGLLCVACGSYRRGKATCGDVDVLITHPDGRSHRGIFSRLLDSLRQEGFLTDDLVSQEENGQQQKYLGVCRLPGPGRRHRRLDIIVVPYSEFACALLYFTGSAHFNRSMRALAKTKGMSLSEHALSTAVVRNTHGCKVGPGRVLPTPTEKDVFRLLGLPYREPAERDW

MCF7 cells = test: MTS assay of cell proliferation, MCF7; assay type: cell-based, human; details: for IC50: Homo sapiens; for −log(IC50) (95% CI): tested compound alone
Method in brief: (§1)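 Cells grown in DMEM with 10% FBS at 37 °C and 5% CO2. Plated at 5 × 10^3 per well, grown 24 h, then exposed 24 or 72 h to test compound alone or in pairs: 10 μM bleomycin-type or 250 μM alkylating agent added to the lignan, or 10 μM lignan added to either. DMSO 0.2% final; vehicle controls. MTS/PMS for 4 h; A492; cell-free background. Triplicate; IC50 fit, 95% CI.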

PANC1 cells = test: MTS assay of cell proliferation, PANC1; assay type: cell-based, human; details: for IC50: Homo sapiens; for −log(IC50) (95% CI): tested compound alone
Method in brief: as §1

[2] = biological target: human DNA polymerase β (pol β) (Homo sapiens, UniProt P06746); test: Steady-state primer extension assay, pol β; assay type: biochemical
[3] = cited from earlier work
pol β binding to DNA = pol β binding to DNA (Homo sapiens, UniProt P06746); test: Polymerase–DNA interaction, electrophoretic mobility shift assay, pol β; details: for inhibition of DNA binding to polymerase (EMSA): honokiol up to 200 μM, polymerase in excess of DNA
[4] = tested on: HL60 promyelocytic leukemia cells; details: mice xenografted with HL60 promyelocytic leukemia cells; cited from earlier work
[5] = Solubility limit of honokiol in polymerase buffer; assay type: physicochemical
pol λ binding to DNA = biological target: T2, pol λ binding to DNA (Homo sapiens, UniProt Q9UGP5); test: Polymerase–DNA interaction, electrophoretic mobility shift assay, pol λ; details: for inhibition of DNA binding to polymerase (EMSA): honokiol up to 200 μM, polymerase in excess of DNA
T2 sequence (Q9UGP5 1-575): T1 sequence (Q9UGP5 1-575)

KF(exo-) binding to DNA = KF(exo-) binding to DNA (Escherichia coli, UniProt P00582, D355A/E357A); test: Polymerase–DNA interaction, electrophoretic mobility shift assay, KF; design: species or system E. coli; details: native PAGE
A549 cells = test: MTS assay of cell proliferation, A549; assay type: cell-based, human; details: A549, 24 h
Method in brief: as §1

[6] = biological target: T3, human DNA polymerase η (pol η) (Homo sapiens, UniProt Q9Y253); test: Steady-state primer extension assay, pol η; assay type: biochemical
T3 sequence (Q9Y253 1-713): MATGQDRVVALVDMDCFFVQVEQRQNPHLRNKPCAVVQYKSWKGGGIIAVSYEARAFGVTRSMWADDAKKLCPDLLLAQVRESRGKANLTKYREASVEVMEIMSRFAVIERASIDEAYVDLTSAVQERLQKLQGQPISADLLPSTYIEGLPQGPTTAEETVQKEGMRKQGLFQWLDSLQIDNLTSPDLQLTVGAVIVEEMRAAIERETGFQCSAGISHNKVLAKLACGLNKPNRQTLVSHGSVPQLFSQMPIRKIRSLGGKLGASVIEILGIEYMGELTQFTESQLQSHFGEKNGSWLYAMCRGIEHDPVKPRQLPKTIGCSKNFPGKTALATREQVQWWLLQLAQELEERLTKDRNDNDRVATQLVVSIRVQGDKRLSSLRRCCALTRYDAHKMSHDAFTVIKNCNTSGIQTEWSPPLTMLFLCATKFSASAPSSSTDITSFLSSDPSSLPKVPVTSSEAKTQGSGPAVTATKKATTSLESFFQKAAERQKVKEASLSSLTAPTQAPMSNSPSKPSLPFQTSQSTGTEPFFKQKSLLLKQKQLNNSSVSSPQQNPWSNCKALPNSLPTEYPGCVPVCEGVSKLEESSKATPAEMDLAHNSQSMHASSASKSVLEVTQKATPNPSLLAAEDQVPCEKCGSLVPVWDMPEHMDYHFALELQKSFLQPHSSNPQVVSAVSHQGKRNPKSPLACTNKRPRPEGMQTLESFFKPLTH

pol η binding to DNA = biological target: T4, pol η binding to DNA (Homo sapiens, UniProt Q9Y253); test: Polymerase–DNA interaction, electrophoretic mobility shift assay, pol η; details: native PAGE
T4 sequence (Q9Y253 1-713): T3 sequence (Q9Y253 1-713)

[7] = biological target: DNA polymerase I from E. coli (Klenow fragment), Kf(exo-) (Escherichia coli, UniProt P00582, D355A/E357A); test: Steady-state primer extension assay, Kf; assay type: biochemical
[8] = eq 3, factor on Km/Ki, 95% confidence limits
[9] = eq 3, residual catalysis with HNL bound, 95% confidence limits

Structure (SMILES): C=CCc1ccc(O)c(-c2ccc(O)c(CC=C)c2)c1 [HNL, 2-(4-hydroxy-3-prop-2-enyl-phenyl)-4-prop-2-enyl-phenol]
- honokiol off rate constant (pol β): 0.16 s⁻¹
- IC50 [1]: 0.8 µM
- Ki [1]: 8.3 µM
- α [1, 8]: 0.51 (0.24, 0.78)
- β [1, 9]: 0.07 (0.02, 0.12)
- inhibition mechanism versus dCTP ([1]; steady-state kinetic analysis): mixed-type noncompetitive
- IC50 (MCF7 cells; MCF7, 24 h, read-out: −log(IC50) (95% CI), MCF7, 24 h, tested compound alone (converted)): 20 µM
- IC50 (MCF7 cells; MCF7, 72 h, read-out: −log(IC50) (95% CI), MCF7, 72 h, tested compound alone (converted)): 15.8 µM
- −log(IC50) (95% CI) (MCF7 cells; MCF7, 24 h): 4.8 (4.7, 4.8)
- −log(IC50) (95% CI) (MCF7 cells; MCF7, 72 h): 4.9 (4.8, 5.0)
- IC50 (PANC1 cells; PANC-1, 24 h, read-out: −log(IC50) (95% CI), PANC1, 24 h, tested compound alone (converted)): 20 µM
- IC50 (PANC1 cells; PANC-1, 72 h, read-out: −log(IC50) (95% CI), PANC1, 72 h, tested compound alone (converted)): 7.94 µM
- −log(IC50) (95% CI) (PANC1 cells; PANC1, 24 h): 4.6 (4.5, 4.8)
- −log(IC50) (95% CI) (PANC1 cells; PANC1, 72 h): 4.8 (4.7, 4.9)
- IC50 [2]: 0.6 µM
- Ki ([2]; Ki, hyperbolic mixed-type inhibition fit (eq 3), vs dCTP, 95% confidence limits): 4 µM
- α [2, 8]: 0.55 (0.31, 0.79)
- β [2, 9]: 0.20 (0.15, 0.25)
- inhibition mechanism versus dCTP ([2]; steady-state kinetic analysis): mixed-type noncompetitive
- crossing of blood–brain and blood–cerebrospinal fluid barriers [3]: crosses the blood–brain and blood–cerebrospinal fluid barriers
- Ki (pol β binding to DNA): > 500 µM
- inhibition of DNA binding to polymerase (EMSA) (pol β binding to DNA; listed as Honokiol): does not inhibit DNA binding
- inhibition of DNA binding to polymerase (EMSA) (pol β binding to DNA; listed as honokiol): did not inhibit the binding of the DNA to the polymerase
- prolonging life in xenografted mice [4]: effective in prolonging life
- solubility [5]: 200 µM (≈ 53.3 µg/mL)
- Ki (pol λ binding to DNA): > 500 µM
- inhibition of DNA binding to polymerase (EMSA) (pol λ binding to DNA; listed as Honokiol): does not inhibit DNA binding
- inhibition of DNA binding to polymerase (EMSA) (pol λ binding to DNA; listed as honokiol): did not inhibit the binding of the DNA to the polymerase
- inhibition of DNA binding to polymerase (EMSA) (KF(exo-) binding to DNA): does not inhibit DNA binding
- −log(IC50) (95% CI) (A549 cells; tested compound alone): 4.6 (4.5, 4.8)
- IC50 (A549 cells; Homo sapiens, read-out: −log(IC50) (95% CI), A549, 24 h, tested compound alone (converted)): 25.1 µM
- IC50 [6]: 10 µM
- Ki [6]: 20 µM
- α [6, 8]: 0.49 (0.12, 0.85)
- β [6, 9]: 0.03 (–0.10, 0.15)
- inhibition mechanism versus dCTP ([6]; steady-state kinetic analysis): linear mixed-type noncompetitive
- inhibition of DNA binding to polymerase (EMSA) (pol η binding to DNA): does not inhibit DNA binding
- IC50 [7]: 80 µM
- Ki [7]: 26 µM
- α [7, 8]: 0.48 (0.23, 0.74)
- β [7, 9]: 0.16 (0.09, 0.23)
- inhibition mechanism versus dCTP ([7]; steady-state kinetic analysis): mixed-type noncompetitive

Reference: PMC5665024 (Chemical research in toxicology, 2017)
